Laboratory results published in ChEMBL document CHEMBL4145618, “Constraining Endomorphin-1 by β,α-Hybrid Dipeptide/Heterocycle Scaffolds: Identification of a Novel κ-Opioid Receptor Selective Partial Agonist” (J Med Chem, 2018).
The source made the active and inactive calls.

Assays:
Mu-type opioid receptor [1] = biological target: T1, Mu-type opioid receptor (Homo sapiens, UniProt P35372); experiment: Displacement of [3H]DAMGO from human mu opioid receptor expressed in HEK293 cell membranes after 2 hrs by liquid scintillation spectrometry
T1 sequence (P35372 whole entry): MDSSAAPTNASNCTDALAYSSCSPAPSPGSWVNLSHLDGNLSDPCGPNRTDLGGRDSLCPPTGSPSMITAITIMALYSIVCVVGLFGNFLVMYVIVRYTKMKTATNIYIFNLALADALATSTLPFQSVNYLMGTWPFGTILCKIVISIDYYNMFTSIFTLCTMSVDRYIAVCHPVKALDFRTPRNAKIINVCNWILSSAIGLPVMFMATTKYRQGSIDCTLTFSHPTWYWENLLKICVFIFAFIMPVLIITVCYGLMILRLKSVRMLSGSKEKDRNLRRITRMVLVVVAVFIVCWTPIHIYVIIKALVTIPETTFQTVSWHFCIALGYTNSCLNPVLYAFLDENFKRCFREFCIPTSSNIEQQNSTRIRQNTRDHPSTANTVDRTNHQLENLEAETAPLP
In short: (§1)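 Membranes from HEK-293 cells stably expressing human opioid receptors. Radioligands: [3H]DAMGO for MOR, [3H]diprenorphine for DOR, [3H]U69,593 for KOR. Competitor range 10^-12–10^-4 M, 120 min at 25°C, Tris-HCl buffer with 0.3% BSA. Unlabelled ligands defined nonspecific binding. Bound label collected on 0.3% polyethylenimine-presoaked filters and counted by liquid scintillation. Ki from IC50 via Cheng-Prusoff.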

[2] = biological target: Delta-type opioid receptor (Homo sapiens, UniProt P41143); experiment: Displacement of [3H]diprenorphine from human delta opioid receptor expressed in HEK293 cell membranes after 2 hrs by liquid scintillation spectrometry
Sequence of Delta-type opioid receptor (P41143 whole entry): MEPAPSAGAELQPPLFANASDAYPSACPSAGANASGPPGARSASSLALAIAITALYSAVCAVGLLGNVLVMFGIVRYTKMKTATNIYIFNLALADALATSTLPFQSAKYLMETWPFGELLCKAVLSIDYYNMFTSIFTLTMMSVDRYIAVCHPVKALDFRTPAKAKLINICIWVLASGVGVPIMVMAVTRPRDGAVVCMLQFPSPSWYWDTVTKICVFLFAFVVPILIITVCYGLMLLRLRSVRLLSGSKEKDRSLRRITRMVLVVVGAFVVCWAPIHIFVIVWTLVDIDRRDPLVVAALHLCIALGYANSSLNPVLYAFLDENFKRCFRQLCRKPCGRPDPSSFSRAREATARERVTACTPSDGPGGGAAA

[3] = biological target: T2, Kappa-type opioid receptor (Homo sapiens, UniProt P41145); experiment: Displacement of [3H]U69,593 from human kappa opioid receptor expressed in HEK293 cell membranes after 2 hrs by liquid scintillation spectrometry; in short: as §1
T2 sequence (P41145 whole entry): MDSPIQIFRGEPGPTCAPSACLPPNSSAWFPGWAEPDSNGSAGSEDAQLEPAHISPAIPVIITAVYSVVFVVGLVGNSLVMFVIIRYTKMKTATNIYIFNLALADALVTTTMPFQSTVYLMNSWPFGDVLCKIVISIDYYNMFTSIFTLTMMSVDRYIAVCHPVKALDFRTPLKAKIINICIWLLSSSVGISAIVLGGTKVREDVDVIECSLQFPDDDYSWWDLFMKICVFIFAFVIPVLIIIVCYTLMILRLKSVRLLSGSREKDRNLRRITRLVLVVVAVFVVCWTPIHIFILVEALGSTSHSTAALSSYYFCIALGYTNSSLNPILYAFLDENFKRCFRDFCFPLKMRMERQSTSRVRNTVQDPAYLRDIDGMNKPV

Mu-type opioid receptor [4] = biological target: T1, Mu-type opioid receptor; experiment: Agonist activity at human mu opioid receptor expressed in HEK293 assessed as inhibition forskolin-induced cAMP accumulation at 0.00001 to 100 uM after 15 mins by EIA relative to control; format: functional, cell-based
In short: (§2)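 Whole HEK-293 cells stably expressing human KOR or MOR, in serum-free medium with 0.5 mM IBMX. Cells exposed 15 min at 37°C to 10 µM forskolin, with or without test agent. KOR co-treatment run: U50,488 1 pM–100 µM with or without 1 µM test agent. cAMP measured by enzyme immunoassay.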

[5] = biological target: T2, Kappa-type opioid receptor; experiment: Agonist activity at human kappa opioid receptor expressed in HEK293 assessed as inhibition forskolin-induced cAMP accumulation at 0.00001 to 100 uM after 15 mins by cAMP EIA relative to control; format: functional, cell-based; in short: as §2
[6] = Drug metabolism in mouse serum assessed as compound hydrolysis after 1 hr by RP-HPLC analysis; format: ADME, cell-free; conditions: read-out: Drug metabolism
In short: (§3)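 Peptides incubated in mouse serum at 37°C for up to 4 h and sampled over time. Enzymatic activity stopped with cold acetonitrile, then centrifuged. Intact peptide in the supernatant quantified by reversed-phase HPLC, with ESI-MS analysis.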

[7] = biological target: T2, Kappa-type opioid receptor; experiment: Agonist activity at human kappa opioid receptor expressed in HEK293 assessed as inhibition forskolin-induced cAMP accumulation after 15 mins by EIA; format: functional, cell-based; in short: as §2
[8] = biological target: T2, Kappa-type opioid receptor; experiment: Agonist activity at human kappa opioid receptor expressed in HEK293 assessed as inhibition forskolin-induced cAMP accumulation at 1 uM after 15 mins in presence of U50,488 by EIA; format: functional, cell-based; in short: as §2
Mus musculus [9] = experiment: Antinociceptive activity in CD1 mouse assessed as increase in latency to response at 20 mg/kg, ip measured at 15 mins post dose by tail immersion test relative to control; format: functional
In short: (§4)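 Mouse warm-water tail immersion at 52 ± 0.5 °C. Control withdrawal latency recorded before dosing; only mice responding within 5 s were used. Vehicle or compound given ip at 10 or 20 mg/kg. Where stated, norBNI 10 mg/kg given 30 min before compound. Test latency taken with 10 s cutoff. MPE% = 100 × (TL − CL)/(10 − CL); n = 6.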

Mus musculus [10] = experiment: Antinociceptive activity in CD1 mouse assessed as increase in latency to response at 20 mg/kg, ip measured at 30 mins post dose by tail immersion test relative to control; format: functional; in short: as §4
Mus musculus [11] = experiment: Antinociceptive activity in CD1 mouse assessed as increase in latency to response at 10 mg/kg, ip measured at 15 mins post dose by tail immersion test; format: functional, organism-based; in short: as §4
Mus musculus [12] = experiment: Antinociceptive activity in CD1 mouse assessed as increase in latency to response at 20 mg/kg, ip measured at 15 mins post dose in presence of KOR antagonist nor-BNI by tail immersion test; format: functional, organism-based; in short: as §4
[13] = Drug metabolism in mouse serum assessed as compound hydrolysis after 4 hrs by RP-HPLC analysis; format: ADME, cell-free; conditions: read-out: Drug metabolism; in short: as §3
Mu-type opioid receptor [14] = biological target: T1, Mu-type opioid receptor; experiment: Agonist activity at human mu opioid receptor expressed in HEK293 assessed as inhibition forskolin-induced cAMP accumulation after 15 mins by EIA; format: functional, cell-based; in short: as §2

Row | SMILES | Ki (Mu-type opioid receptor [1]) | Ki [2] | Ki [3] | Emax (Mu-type opioid receptor [4]) | also measured
1 | NC(=O)[C@H](Cc1ccccc1)NC(=O)[C@@H](Cc1c[nH]c2ccccc12)N1C(=O)O[C@@H](CNC(=O)[C@@H](N)Cc2ccc(O)cc2)C1=O | > 100 µM | > 100 µM | > 100 µM | – | –
2 | N[C@@H](Cc1ccc(O)cc1)C(=O)N1CCC[C@H]1C(=O)N[C@@H](Cc1c[nH]c2ccccc12)C(=O)N[C@@H](Cc1ccccc1)C(=O)O | – | – | – | 53% | –
3 | NC(=O)[C@H](Cc1ccccc1)NC(=O)[C@H](Cc1c[nH]c2ccccc12)N1C(=O)O[C@@H](CNC(=O)[C@@H](N)Cc2ccc(O)cc2)C1=O | > 100 µM | > 100 µM | 0.0098 µM | – | Emax [5]: 40%; metabolised at 1 h [6]: < 5%; IC50 [7]: 0.00022 µM; inhibition [8]: 40%; MPE (Mus musculus [9]): 60%; MPE (Mus musculus [10]): 42%; Activity (Mus musculus [11]): Active; Activity (Mus musculus [12]): inactive
4 | NC(=O)[C@H](Cc1ccccc1)NC(=O)[C@H](Cc1c[nH]c2ccccc12)N1C(=O)O[C@H](CNC(=O)[C@@H](N)Cc2ccc(O)cc2)C1=O | > 100 µM | > 100 µM | > 100 µM | – | –
5 | NC(=O)[C@H](Cc1ccccc1)NC(=O)[C@@H](Cc1c[nH]c2ccccc12)N1C(=O)O[C@H](CNC(=O)[C@@H](N)Cc2ccc(O)cc2)C1=O | 0.24 µM | > 100 µM | > 100 µM | 50% | metabolised at 4 h [13]: < 10%; IC50 (Mu-type opioid receptor [14]): 0.016 nM
